Test results taken from ChEMBL document CHEMBL5661979, “Pharmacological inhibition of BMK1 suppresses tumor growth through promyelocytic leukemia protein” (Cancer Cell, 2010).
Calls of active or inactive are those of the source. The rule behind the calls is not given here.

How the values were obtained:
[1] = target: Serine/threonine-protein kinase A-Raf (Homo sapiens, UniProt P10398); test: Inhibition of ARAF in human HeLa cells lysate pre incubated for 15 mins followed by ATP acyl phosphate probe addition and measured after 10 mins by LC-MS/MS analysis; assay type: subcellular
Serine/threonine-protein kinase A-Raf, sequence (P10398 whole entry, the tested form may be a part): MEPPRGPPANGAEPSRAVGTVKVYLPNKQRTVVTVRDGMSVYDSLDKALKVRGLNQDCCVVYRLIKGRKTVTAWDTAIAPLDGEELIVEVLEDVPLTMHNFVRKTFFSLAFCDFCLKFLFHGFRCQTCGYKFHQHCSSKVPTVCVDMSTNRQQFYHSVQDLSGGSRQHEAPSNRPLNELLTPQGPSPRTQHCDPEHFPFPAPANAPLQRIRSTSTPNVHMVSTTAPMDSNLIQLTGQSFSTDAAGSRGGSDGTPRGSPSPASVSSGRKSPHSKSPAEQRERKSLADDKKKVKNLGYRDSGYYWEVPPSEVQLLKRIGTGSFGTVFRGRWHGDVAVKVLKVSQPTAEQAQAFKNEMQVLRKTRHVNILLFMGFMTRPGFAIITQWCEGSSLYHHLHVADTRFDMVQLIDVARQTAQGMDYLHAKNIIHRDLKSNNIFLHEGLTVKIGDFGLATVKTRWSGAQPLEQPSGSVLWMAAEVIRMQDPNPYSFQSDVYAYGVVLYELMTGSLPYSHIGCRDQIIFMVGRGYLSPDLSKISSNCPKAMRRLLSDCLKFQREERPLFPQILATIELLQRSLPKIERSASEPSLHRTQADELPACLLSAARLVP
Summary of the method: (§1)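 KiNativ-type profiling in HeLa lysate (5 mg/mL total protein). Lysate preincubated 15 min with inhibitor at 50, 10, 2, 0.8 or 0 μM, then ATP or ADP acylphosphate probe added (5 μM final) for 10 min. Reaction stopped with urea and analysed by targeted MS, using up to four fragment ions per kinase peptide-probe conjugate. % inhibition calculated against untreated lysate. Duplicate reactions.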

[2] = target: Calcium/calmodulin-dependent protein kinase type II subunit delta (Homo sapiens, UniProt Q13557); test: Inhibition of CamK2d in human HeLa cells lysate at 50 uM pre incubated for 15 mins followed by ADP acyl phosphate probe addition and measured after 10 mins by LC-MS/MS analysis relative to control; assay type: subcellular; settings: time 25.0 min
Calcium/calmodulin-dependent protein kinase type II subunit delta, sequence (Q13557 whole entry): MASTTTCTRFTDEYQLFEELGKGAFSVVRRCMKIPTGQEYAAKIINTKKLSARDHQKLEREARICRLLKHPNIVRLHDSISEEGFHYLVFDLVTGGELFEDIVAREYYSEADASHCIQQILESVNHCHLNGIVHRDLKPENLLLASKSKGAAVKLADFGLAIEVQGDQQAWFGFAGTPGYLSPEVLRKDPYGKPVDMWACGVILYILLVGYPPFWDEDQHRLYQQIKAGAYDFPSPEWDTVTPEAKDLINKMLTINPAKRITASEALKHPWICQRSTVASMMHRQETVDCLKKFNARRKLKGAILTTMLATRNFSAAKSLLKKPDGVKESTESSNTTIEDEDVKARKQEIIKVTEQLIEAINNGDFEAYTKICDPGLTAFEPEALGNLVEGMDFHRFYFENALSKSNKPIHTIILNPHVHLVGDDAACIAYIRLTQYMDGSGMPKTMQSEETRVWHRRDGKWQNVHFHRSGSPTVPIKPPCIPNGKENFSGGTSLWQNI

[3] = target: Epidermal growth factor receptor (Homo sapiens, UniProt P00533); test: Inhibition of EGFR in human HeLa cells lysate at 50 uM pre incubated for 15 mins followed by ADP acyl phosphate probe addition and measured after 10 mins by LC-MS/MS analysis relative to control; assay type: subcellular; settings: time 25.0 min
Epidermal growth factor receptor, sequence (P00533 whole entry): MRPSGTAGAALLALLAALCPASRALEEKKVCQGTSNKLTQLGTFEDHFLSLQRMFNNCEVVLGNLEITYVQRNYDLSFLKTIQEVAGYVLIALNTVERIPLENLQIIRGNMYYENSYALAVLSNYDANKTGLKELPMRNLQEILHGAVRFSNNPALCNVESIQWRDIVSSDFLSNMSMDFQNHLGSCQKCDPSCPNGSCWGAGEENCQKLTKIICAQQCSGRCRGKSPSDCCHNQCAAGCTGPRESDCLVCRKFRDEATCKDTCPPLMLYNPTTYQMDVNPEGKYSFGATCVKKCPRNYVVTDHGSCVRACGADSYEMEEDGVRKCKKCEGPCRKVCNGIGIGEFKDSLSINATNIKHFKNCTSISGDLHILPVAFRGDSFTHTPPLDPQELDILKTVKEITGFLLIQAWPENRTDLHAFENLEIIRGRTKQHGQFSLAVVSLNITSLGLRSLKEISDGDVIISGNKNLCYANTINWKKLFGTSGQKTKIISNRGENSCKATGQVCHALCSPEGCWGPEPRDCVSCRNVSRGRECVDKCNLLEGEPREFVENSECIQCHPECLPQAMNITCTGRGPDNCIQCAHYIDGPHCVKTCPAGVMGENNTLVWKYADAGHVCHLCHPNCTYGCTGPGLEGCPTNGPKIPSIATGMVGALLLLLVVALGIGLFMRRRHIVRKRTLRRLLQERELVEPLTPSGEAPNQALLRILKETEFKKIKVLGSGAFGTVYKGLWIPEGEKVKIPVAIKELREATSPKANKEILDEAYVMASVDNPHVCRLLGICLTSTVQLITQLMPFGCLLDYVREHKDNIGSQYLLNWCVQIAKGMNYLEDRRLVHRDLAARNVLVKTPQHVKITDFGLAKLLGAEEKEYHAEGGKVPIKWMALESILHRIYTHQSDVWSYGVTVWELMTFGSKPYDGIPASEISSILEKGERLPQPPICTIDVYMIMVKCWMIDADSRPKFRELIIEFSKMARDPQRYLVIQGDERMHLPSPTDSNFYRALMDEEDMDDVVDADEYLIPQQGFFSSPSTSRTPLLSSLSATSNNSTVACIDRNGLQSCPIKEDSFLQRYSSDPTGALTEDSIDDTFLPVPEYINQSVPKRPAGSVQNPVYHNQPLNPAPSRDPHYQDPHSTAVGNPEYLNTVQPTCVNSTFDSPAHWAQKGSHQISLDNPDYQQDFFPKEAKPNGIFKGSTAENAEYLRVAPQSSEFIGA

[4] = Inhibition of HGK/MINK/TNIK in human HeLa cells lysate at 10 uM pre incubated for 15 mins followed by ADP acyl phosphate probe addition and measured after 10 mins by LC-MS/MS analysis relative to control; settings: 25 min, condition cancer
[5] = target: T1, Serine/threonine-protein kinase Sgk3 (Homo sapiens) (UniProt Q96BR1); test: Inhibition of SGK3 in human HeLa cells lysate at 2 uM pre incubated for 15 mins followed by ADP acyl phosphate probe addition and measured after 10 mins by LC-MS/MS analysis relative to control; assay type: subcellular; settings: time 25.0 min
T1 sequence (whole entry): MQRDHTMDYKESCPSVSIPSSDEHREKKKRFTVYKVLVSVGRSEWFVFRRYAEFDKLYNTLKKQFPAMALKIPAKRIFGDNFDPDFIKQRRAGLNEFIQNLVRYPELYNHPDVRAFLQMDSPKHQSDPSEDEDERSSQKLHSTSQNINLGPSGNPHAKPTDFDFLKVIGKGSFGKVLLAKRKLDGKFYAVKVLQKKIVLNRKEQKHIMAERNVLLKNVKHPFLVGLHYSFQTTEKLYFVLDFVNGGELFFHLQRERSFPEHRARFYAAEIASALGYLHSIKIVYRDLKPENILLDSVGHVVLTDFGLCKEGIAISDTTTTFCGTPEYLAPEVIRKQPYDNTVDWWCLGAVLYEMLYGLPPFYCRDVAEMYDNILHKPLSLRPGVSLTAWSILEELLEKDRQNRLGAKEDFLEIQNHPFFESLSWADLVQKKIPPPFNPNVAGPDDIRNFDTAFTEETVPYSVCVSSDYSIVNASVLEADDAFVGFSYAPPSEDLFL

[6] = Inhibition of HGK/MINK/TNIK in human HeLa cells lysate at 2 uM pre incubated for 15 mins followed by ADP acyl phosphate probe addition and measured after 10 mins by LC-MS/MS analysis relative to control; settings: 25 min, condition cancer
[7] = target: Serine/threonine-protein kinase B-raf (Homo sapiens, UniProt P15056); test: Inhibition of BRAF in human HeLa cells lysate at 50 uM pre incubated for 15 mins followed by ATP acyl phosphate probe addition and measured after 10 mins by LC-MS/MS analysis relative to control; assay type: subcellular; settings: time 25.0 min; summary of the method: as §1
Serine/threonine-protein kinase B-raf, sequence (P15056 whole entry): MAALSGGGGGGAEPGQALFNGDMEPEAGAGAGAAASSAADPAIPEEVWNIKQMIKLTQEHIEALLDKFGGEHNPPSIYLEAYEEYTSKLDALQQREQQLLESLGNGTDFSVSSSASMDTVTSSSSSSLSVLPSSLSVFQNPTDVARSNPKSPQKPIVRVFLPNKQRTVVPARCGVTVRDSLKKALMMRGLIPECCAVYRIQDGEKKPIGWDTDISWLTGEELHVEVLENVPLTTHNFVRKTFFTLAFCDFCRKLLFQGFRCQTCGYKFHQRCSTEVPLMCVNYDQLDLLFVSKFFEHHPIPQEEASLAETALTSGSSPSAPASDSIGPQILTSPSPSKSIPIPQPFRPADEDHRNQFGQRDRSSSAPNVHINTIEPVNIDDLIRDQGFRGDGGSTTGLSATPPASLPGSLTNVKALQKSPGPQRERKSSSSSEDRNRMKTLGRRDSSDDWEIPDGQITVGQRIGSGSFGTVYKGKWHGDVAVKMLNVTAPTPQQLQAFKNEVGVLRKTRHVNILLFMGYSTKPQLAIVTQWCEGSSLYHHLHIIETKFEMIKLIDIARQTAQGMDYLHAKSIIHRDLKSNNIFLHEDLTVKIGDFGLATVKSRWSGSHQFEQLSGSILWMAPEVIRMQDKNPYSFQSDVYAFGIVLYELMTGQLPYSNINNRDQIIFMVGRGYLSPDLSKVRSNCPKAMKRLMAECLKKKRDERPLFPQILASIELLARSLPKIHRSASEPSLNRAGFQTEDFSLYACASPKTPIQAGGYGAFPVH

[8] = target: T2, Scaffold protein ILK (Homo sapiens) (UniProt Q13418); test: Inhibition of ILK in human HeLa cells lysate at 50 uM pre incubated for 15 mins followed by ATP acyl phosphate probe addition and measured after 10 mins by LC-MS/MS analysis relative to control; assay type: subcellular; settings: time 25.0 min
T2 sequence (whole entry): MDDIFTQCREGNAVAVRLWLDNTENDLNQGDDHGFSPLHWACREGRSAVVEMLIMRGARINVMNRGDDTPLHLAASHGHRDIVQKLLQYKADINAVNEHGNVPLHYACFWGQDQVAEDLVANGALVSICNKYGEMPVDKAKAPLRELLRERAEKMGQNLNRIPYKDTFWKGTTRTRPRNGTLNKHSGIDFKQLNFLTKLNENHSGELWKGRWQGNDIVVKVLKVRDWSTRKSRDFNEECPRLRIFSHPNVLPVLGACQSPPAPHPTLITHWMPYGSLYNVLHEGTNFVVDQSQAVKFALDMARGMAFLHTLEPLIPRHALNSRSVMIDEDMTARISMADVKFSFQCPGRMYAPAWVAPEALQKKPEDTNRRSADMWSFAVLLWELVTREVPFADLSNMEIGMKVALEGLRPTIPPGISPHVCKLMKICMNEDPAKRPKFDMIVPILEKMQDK

[9] = target: Mitogen-activated protein kinase kinase kinase 11 (Homo sapiens, UniProt Q16584); test: Inhibition of MLK3 in human HeLa cells lysate at 50 uM pre incubated for 15 mins followed by ATP acyl phosphate probe addition and measured after 10 mins by LC-MS/MS analysis relative to control; assay type: subcellular; settings: time 25.0 min
Mitogen-activated protein kinase kinase kinase 11, sequence (Q16584 whole entry, looked up): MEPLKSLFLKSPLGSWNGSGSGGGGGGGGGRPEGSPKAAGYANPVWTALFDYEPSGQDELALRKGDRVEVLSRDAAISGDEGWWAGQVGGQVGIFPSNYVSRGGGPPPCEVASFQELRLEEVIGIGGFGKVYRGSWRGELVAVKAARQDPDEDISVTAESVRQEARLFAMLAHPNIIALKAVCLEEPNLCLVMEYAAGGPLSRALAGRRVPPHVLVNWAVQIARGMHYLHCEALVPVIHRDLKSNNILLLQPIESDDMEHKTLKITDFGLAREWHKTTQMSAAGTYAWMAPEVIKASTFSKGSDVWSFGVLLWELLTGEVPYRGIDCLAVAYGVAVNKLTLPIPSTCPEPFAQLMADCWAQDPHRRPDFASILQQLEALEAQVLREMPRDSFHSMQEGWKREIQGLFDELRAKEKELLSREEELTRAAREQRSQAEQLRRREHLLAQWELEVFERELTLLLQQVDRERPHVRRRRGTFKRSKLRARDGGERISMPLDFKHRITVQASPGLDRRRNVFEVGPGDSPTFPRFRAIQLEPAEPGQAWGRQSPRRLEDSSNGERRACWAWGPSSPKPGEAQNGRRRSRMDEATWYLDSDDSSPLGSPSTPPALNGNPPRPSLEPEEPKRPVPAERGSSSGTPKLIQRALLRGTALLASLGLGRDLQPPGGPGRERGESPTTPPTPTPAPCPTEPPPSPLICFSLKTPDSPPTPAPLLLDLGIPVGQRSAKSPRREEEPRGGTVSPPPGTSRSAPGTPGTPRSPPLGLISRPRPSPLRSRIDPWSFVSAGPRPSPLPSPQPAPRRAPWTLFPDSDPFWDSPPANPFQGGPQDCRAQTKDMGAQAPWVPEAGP

[10] = Inhibition of MSK1/2 domain 1 in human HeLa cells lysate at 50 uM pre incubated for 15 mins followed by ATP acyl phosphate probe addition and measured after 10 mins by LC-MS/MS analysis relative to control; settings: 25 min, condition cancer
[11] = Cardiotoxicity in C57Bl/6 mouse assessed as vasculature instability in heart at 50 mg/kg, ip for 14 days by TUNEL assay; assay type: toxicity, organism-based; settings: in vivo, 336 h, time 14 day
Summary of the method: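 Mice were dosed i.p. at 50 mg/kg over 14 days. Heart sections from treated and control mice were stained by immunofluorescence for CD31 and by TUNEL, with DNase-treated sections as the TUNEL positive control.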

[12] = Plasma concentration in C57Bl/6 mouse at 50 mg/kg, ip administered for 13 day and measured 8 hr post last dose by LC-MS/MS analysis; assay type: ADME, organism-based
[13] = Toxicity in C57Bl/6 mouse assessed as effect on alanine aminotransferase level at 50 mg/kg, ip for 14 days (reference value: 35 U/L); assay type: organism-based; settings: in vivo, 336 h, time 14 day
A549 [14] = test: Antitumor activity against human A549 cells xenografted in NOD/SCID mouse assessed as reduction in BMK activation at 50 mg/kg, ip administered twice a day for 2 days by Western blot analysis; assay type: functional, organism-based; settings: time 2.0 day
Summary of the method: (§2)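 A549 cells (1×10^6, in DMEM) were injected s.c. into the right flank of 6-week-old Nod/Scid mice. On day 21, mice received 50 mg/kg twice daily or carrier; 2 per group. After 2 days, tumors were homogenized in E1A buffer. Western blot read BMK1 activation (mobility shift) and p21, quantified by densitometry normalized to GAPDH.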

A549 [15] = test: Antitumor activity against human A549 cells xenografted in NOD/SCID mouse assessed as increase in p21 protein expression level at 50 mg/kg, ip administered twice a day for 2 days by Western blot analysis; assay type: functional, organism-based; settings: time 2.0 day; summary of the method: as §2

**Q.** Which IC50 [1] does the source give for `CCOc1cc(N2CCC(O)CC2)ccc1Nc1ncc2c(n1)N(C)c1ccccc1C(=O)N2C` here?
**A.** Its IC50 is over 50 µM.

**Q.** And the inhibition [2]?
**A.** Its inhibition is 10.3%.

**Q.** And the inhibition [3]?
**A.** Its inhibition is 5.9%.

**Q.** What about the inhibition at 10 µM [4] of the same molecule?
**A.** The inhibition at 10 µM was -25.3%.

**Q.** And the inhibition [5]?
**A.** Its inhibition is 16.6%.

**Q.** What about the inhibition at 2 µM [6] of the same molecule?
**A.** The inhibition at 2 µM was 8.7%.

**Q.** And the inhibition [7]?
**A.** Its inhibition is 8%.

**Q.** What about the inhibition [8] of the same molecule?
**A.** The inhibition was -6.7%.

**Q.** What about the inhibition [9] of the same molecule?
**A.** Its inhibition is -7.8%.

**Q.** What about the inhibition at 50 µM [10] of the same molecule?
**A.** The inhibition at 50 µM was -21.5%.

**Q.** And the Activity [11]?
**A.** Its Activity is “Non-Toxic”.

**Q.** What about the concentration at 312 h [12] of the same molecule?
**A.** The concentration at 312 h was 11.1 µM.

**Q.** What about the Activity [13] of the same molecule?
**A.** The Activity was 402 U/L.

**Q.** And the Activity (A549 [14])?
**A.** The Activity was “Active”.

**Q.** And the Activity (A549 [15])?
**A.** Its Activity is “Active”.
